# Measured values from ChEMBL document CHEMBL3792340, “Novel benzylidenephenylpyrrolizinones with pleiotropic activities potentially useful in Alzheimer's disease treatment” (Eur J Med Chem, 2016).
# pEC50, pKd: −log10 of the molar value.
# How the values were obtained:
# [1] = Antioxidant activity assessed as nitric oxide radical scavenging activity at 40 uM after 3 hrs by Griess assay; format: physicochemical
# Outline: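 Sodium nitroprusside (50 mM stock in phosphate buffer pH 7.4) mixed with test compound and phosphate buffer, incubated 3 h at 37.4 °C. Aliquot diluted with Griess reagent, absorbance read after 20 min at 546 nm. Inhibition = (Acontrol−Atest)/Acontrol×100; triplicate.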
# [2] = Antioxidant activity assessed as FeCl2-induced lipoperoxidation at 40 uM incubated for 2 hrs in dark by ferric thiocyanate method
# [3] = Cytotoxicity against human KB cells assessed as inhibition of cell proliferation at 10^-5 M after 72 hrs by MTS assay relative control; format: cell-based
# Outline: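 KB nasopharyngeal carcinoma cells in D-MEM with 10% fetal calf serum and antibiotics under 5% CO2; 1000 cells/well, treated 24 h after plating with compounds in DMSO (1% final), exposed 72 h. MTS read at 490 nm; inhibition = (1−OD treated/OD control)×100, triplicate.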
# [4] = biological target: Amyloid-beta precursor protein (Homo sapiens) (UniProt P05067); test: Inhibition of Amyloid beta (1 to 42) (unknown origin) self aggregation at 10 uM measured every 5 mins with shake for 15 secs by ThT fluorescence assay relative to control
# Outline: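 Aβ1-42 (85 μL at 250 μg/mL) with thioflavin T (10 μL at 2 mM) and compound (1 μL of 1 mM) in 100 μL kit buffer; control without compound plus blanks. Fluorescence at 37 °C every 5 min, 15 s shaking between reads, Ex/Em 440/484 nm. Inhibition = 100 − (IFi/IFo×100).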
# [5] = Antioxidant activity assessed as DPPH radical scavenging activity after 30 mins by microplate reader method; format: physicochemical
# Outline: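 Compounds diluted from DMSO stock into absolute ethanol, incubated with 100 μM DPPH for 30 min at room temperature in the dark; absorbance at 517 nm. Scavenging % = (Acontrol−Asample)/Acontrol×100 versus vehicle control.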
# [6] = Metal chelating activity of the compound assessed as formation of copper complex at 50 uM after 10 mins by UV-visible spectroscopy; format: physicochemical
# Outline: (§1)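 Compound in methanol (from 50 mM DMSO stock) at 50 μM mixed with equimolar CuCl2 or FeCl2, 10 min at room temperature; spectra scanned 230–600 nm at 298 K. Difference spectra obtained by subtracting the metal-alone spectrum from the mixture spectrum.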
# [7] = Metal chelating activity of the compound assessed as formation of iron complex at 50 uM after 10 mins by UV-visible spectroscopy; format: physicochemical; outline: as §1
# [8] = Binding affinity to Cu2+ assessed as association constant after 10 to 60 mins by UV-visible spectra analysis
# Outline: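 Ligand titration in methanol–10 mM Tris pH 7.4 (8:2, v/v): compound 0 to 200 μM incubated with or without CuCl2 (50 μM), room temperature. Scanned 230–600 nm at 10 and 60 min. Difference spectra (mixture minus compound) read at each compound's specific wavelength give bound complex and free ligand, using stoichiometry from Job plots at 100 μM total.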
# [9] = Binding affinity to Cu2+ assessed as dissociation constant after 10 to 60 mins by UV-visible spectra analysis
# Outline: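 In methanol–10 mM Tris pH 7.4 (8:2 v/v), compound 0–200 μM incubated with or without CuCl2 50 μM; scans 230–600 nm after 10 and 60 min. Absorbance difference at each compound's specific wavelength gave complex and free-ligand concentrations using the saturation maximum and stoichiometry from Job plots (total 100 μM, varying mole fraction).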
# [10] = Half life in 10 mM phosphate buffer at 20 uM at pH 7.4 at 25 degC by UHPLC analysis; format: physicochemical
# Outline: (§2)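 20 μM compound (from 10 mM DMSO stock) in 10 mM phosphate buffer pH 7.4, ionic strength 150 mM with KCl, at 25 °C, n=3. Sampled at 6 times over 0 to 5 or 8 h by UHPLC-PDA on a C18 column with water/acetonitrile gradient (0.01% formic acid). Half-life from exponential regression of disappearance versus time.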
# [11] = Chemical stability in 10 mM phosphate buffer at 20 uM at pH 7.4 at 25 degC after 5 hrs by UHPLC analysis; format: physicochemical; conditions: pH 7.4, 5 h; outline: as §2
# [12] = Permeability of the compound at 100 uM at pH 7.4 after 4 hrs by PAMPA-BBB assay
# Sequence of Amyloid-beta precursor protein (Homo sapiens) (P05067 whole entry): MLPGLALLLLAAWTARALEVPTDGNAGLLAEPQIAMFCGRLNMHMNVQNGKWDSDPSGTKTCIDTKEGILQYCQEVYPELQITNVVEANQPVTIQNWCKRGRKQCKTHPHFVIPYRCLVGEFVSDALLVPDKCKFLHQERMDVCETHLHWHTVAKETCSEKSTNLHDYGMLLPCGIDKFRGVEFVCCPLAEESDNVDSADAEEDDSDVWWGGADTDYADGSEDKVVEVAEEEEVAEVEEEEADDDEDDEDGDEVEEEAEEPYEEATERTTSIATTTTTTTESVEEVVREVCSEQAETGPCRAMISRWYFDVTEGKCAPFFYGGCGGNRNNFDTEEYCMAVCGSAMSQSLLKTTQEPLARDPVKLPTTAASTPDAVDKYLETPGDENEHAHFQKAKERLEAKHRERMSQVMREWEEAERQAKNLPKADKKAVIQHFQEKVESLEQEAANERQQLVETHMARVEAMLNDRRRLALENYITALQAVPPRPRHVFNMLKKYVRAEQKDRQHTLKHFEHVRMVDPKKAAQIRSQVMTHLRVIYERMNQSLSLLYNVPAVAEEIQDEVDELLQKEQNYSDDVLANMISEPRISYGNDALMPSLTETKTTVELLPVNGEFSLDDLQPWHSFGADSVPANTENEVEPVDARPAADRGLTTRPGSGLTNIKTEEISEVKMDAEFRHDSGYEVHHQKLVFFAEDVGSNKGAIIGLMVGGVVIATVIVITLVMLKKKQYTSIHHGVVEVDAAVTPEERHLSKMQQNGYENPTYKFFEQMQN
SMILES,Activity [1] [%],peroxidation % [2] [%],"inhibition at 72 h, 10 µM [3] [%]",inhibition [4] [%],pEC50 [5],Activity [6],Activity [7],logKa [8],pKd [9],half-life at 20 µM [10] [h],Stability [11],log Pe [12]
O=c1c(O)c(-c2ccc(O)c(O)c2)oc2cc(O)cc(O)c12 [QUERCETIN],70.7,,,,,,,,,,,
O=C1/C(=C/c2ccccc2)C(c2ccccc2)n2cccc21 (centres undefined),34.4,55.1,41,1.4,,,,,,,,
COc1ccc(C2/C(=C\c3ccc(O)c(OC)c3)C(=O)c3cccn32)cc1O (centres undefined),55.1,56.4,29,12.8,4.00,Active,Active,,,,,
COc1ccc(/C=C2/C(=O)c3cccn3C2c2ccc(O)c(OC)c2)c(OC)c1 (centres undefined),40.3,67.5,38,6,< 3.60,Not Active,Not Active,,,,,
COc1cc(/C=C/C(=O)O)ccc1O [FERULATE],46.4,47,,,4.36,,,,,,,
COc1cc(C2/C(=C\c3ccc(O)c(O)c3)C(=O)c3cccn32)ccc1O (centres undefined),58,50.6,0,26.1,4.92,Active,Active,4.65,4.66,6.8,,
COc1ccc(/C=C2/C(=O)c3cccn3C2c2ccc(O)c(OC)c2)cc1O (centres undefined),57.7,58.2,0,15.9,< 3.60,Not Active,Not Active,,,,,
COc1cc(C2/C(=C\c3cc(OC)c(OC)c(OC)c3)C(=O)c3cccn32)ccc1O (centres undefined),32.6,67.1,,23.6,< 3.60,Not Active,Not Active,,,,,
COc1ccc(C2/C(=C\c3ccc(O)c(O)c3)C(=O)c3cccn32)cc1O (centres undefined),57.5,51.3,0,24.9,4.89,Active,Active,4.15,4.15,11.9,,
O=C1/C(=C/c2ccc(O)c(O)c2)C(c2ccccc2)n2cccc21 (centres undefined),65.6,57,0,28.7,4.90,Active,Active,5.65,5.66,,Stable,
COc1cc(C2/C(=C\c3ccc(OCc4ccccc4)c(OCc4ccccc4)c3)C(=O)c3cccn32)ccc1OCc1ccccc1 (centres undefined),30.7,92.8,0,4.2,< 3.60,,,,,,,
O=C1/C(=C/c2ccc(O)c(O)c2)C(c2ccc(O)c(O)c2)n2cccc21 (centres undefined),47.1,47,0,27,5.02,Active,Active,4.7,4.70,6.4,,
COc1ccc(/C=C2/C(=O)c3cccn3C2c2ccc(OC)c(O)c2)cc1O (centres undefined),53.7,71,24,8.4,< 3.60,Active,Active,,,,,
COc1cc(/C=C2/C(=O)c3cccn3C2c2ccc(O)c(OC)c2)ccc1O (centres undefined),57,48.5,0,10.4,3.99,Active,Active,,,,,
Cc1c(C)c2c(c(C)c1O)CCC(C)(C(=O)O)O2 (centres undefined) [TROLOX],,,,,4.74,,,,,,,
COc1cc(C2/C(=C\c3cc(OC)c(O)c(OC)c3)C(=O)c3cccn32)ccc1O (centres undefined),35.3,70.4,0,30.1,3.61,Not Active,Not Active,,,,,
COc1cc(/C=C2/C(=O)c3cccn3C2c2ccccc2)ccc1O (centres undefined),51.7,67.4,24,14.5,< 3.60,Not Active,,,,,,
Cn1c(=O)c2[nH]cnc2n(C)c1=O.O [THEOPHYLLINE],,,,,,,,,,,,< -6
COc1cc(/C=C/C(=O)CC(=O)/C=C/c2ccc(O)c(OC)c2)ccc1O [CURCUMIN],60.4,,83,,4.72,Active,Active,,,,,
